Measurements: ChEMBL document CHEMBL4732048, “Amphiphilic desmuramyl peptides for the rational design of new vaccine adjuvants: Synthesis, in vitro modulation of inflammatory response and molecular docking studies” (2021)
Active and inactive are the calls of the source. The rule behind the calls is not given here.

Legend:
[1] = test system: THP-1; test: Immunostimulatory activity in human THP-1 cells assessed as increase in LPS-induced ICAM-1 expression at 20 uM preincubated for 1 hr followed by LPS stimulation for 20 hrs by flow cytometry analysis; assay type: functional, cell-based; settings: time 21.0 hrs
In short: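 Undifferentiated THP-1 monocytes (0.5×10^6/well, pre-cultured 24 h) pretreated 1 h with peptide (range 0.1–32 µM), then LPS 0.1 µg/mL added for 20 h. Cells pelleted, PBS-washed, resuspended in PBS with 0.1% BSA; ICAM-1 measured by flow cytometry.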

[2] = test system: THP-1; test: Immunostimulatory activity in human THP-1 macrophage assessed as increase in TNF-alpha production at 30 uM incubated for 24 hrs by ELISA; assay type: functional, cell-based
In short: (§1)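 THP-1 monocytes (0.5×10^6) differentiated 48 h with PMA 20 ng/mL, PBS-washed, held 3 h in serum-free medium, then stimulated 24 h with peptide at 1, 15 or 30 µM. TNF-α in culture supernatants (stored −80 °C) measured by ELISA at 450 nm with 540 nm correction against a 2nd-order polynomial standard curve; mean of two experiments ± SEM; one-way ANOVA.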

[3] = test system: THP-1; test: Immunostimulatory activity in human THP-1 macrophage assessed as increase in TNF-alpha production at 15 uM incubated for 24 hrs by ELISA; assay type: functional; in short: as §1
[4] = test system: THP-1; test: Immunostimulatory activity in human THP-1 cells assessed as increase in ICAM-1 expression level at 20 uM incubated for 21 hrs by flow cytometry analysis; assay type: functional, cell-based
In short: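 THP-1 monocytes in RPMI-1640 with 10% heat-inactivated FBS and 1% antibiotic/antimycotic, 5% CO2, 37 °C. 0.5×10^6 cells/well pre-cultured 24 h, then exposed to 20 µM peptide for 21 h. Cells centrifuged, PBS-washed, resuspended in PBS/0.1% BSA, stained with PE anti-CD54 antibody; flow cytometry read-out of ICAM-1.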

[5] = test system: THP-1; test: Immunostimulatory activity in human THP-1 macrophage assessed as increase in LPS-induced ICAM-1 expression by measuring mean fluorescence intensity at 20 uM preincubated for 1 hr followed by LPS stimulation for 20 hrs by flow cytometry analysis (reference value: 602.95); assay type: functional; settings: time 21 hrs

Row | Structure (SMILES) | Activity [1] | Activity [2] | Activity [3] [pg/mL] | Activity [4] | Flu intensity [5]
1 | CCCCCCNC(=O)CC[C@@H](NC(=O)[C@H](C)NC(=O)COc1cccc(N(CCO)C(=O)CCC)c1)C(N)=O | Active | inactive | 2806 | inactive | 
2 | CCCCCCNC(=O)CC[C@@H](NC(=O)[C@H](C)NC(=O)COc1cccc(N(CCCO)CCCO)c1)C(N)=O | Active | inactive | 3306 | inactive | 
3 | CCCCCCNC(=O)CC[C@@H](NC(=O)[C@H](C)NC(=O)COc1cccc(NCCO)c1)C(N)=O | Active | inactive | 3226 | inactive | 
4 | CCCCCCNC(=O)CC[C@@H](NC(=O)[C@H](C)NC(=O)COc1cccc(N(CCO)CCO)c1)C(N)=O | Active | inactive | 3111 | inactive | 
5 | CCCCOC(=O)[C@@H](CCC(N)=O)NC(=O)[C@H](C)NC(=O)[C@@H](C)O[C@H]1[C@H](O)[C@@H](CO)O[C@H](O)[C@@H]1NC(C)=O |  |  | 2694 | inactive | 1436.05
6 | CCCCCCNC(=O)CC[C@@H](NC(=O)[C@H](C)NC(=O)COc1cccc(N(CCCO)C(=O)CCC)c1)C(N)=O | Active | inactive | 3105 | inactive | 905.38
7 | CCCCCCNC(=O)CC[C@@H](NC(=O)[C@H](C)NC(=O)COc1cccc(NCCCO)c1)C(N)=O | Active | inactive | 3622 | inactive | 
8 | CCCCCCNC(=O)CC[C@@H](NC(=O)[C@H](C)NC(=O)COc1cccc(N(CCCO)C(C)=O)c1)C(N)=O | Active | inactive | 2902 | inactive | 
9 | CCCCCCNC(=O)CC[C@@H](NC(=O)[C@H](C)NC(=O)COc1cccc(N(CCO)C(C)=O)c1)C(N)=O | Active | inactive | 3342 | inactive | 
